We go through 21 compounds from ChEMBL document CHEMBL4622933, “Targeting the TS dimer interface in bifunctional Cryptosporidium hominis TS-DHFR from parasitic protozoa: Virtual screening identifies novel TS allosteric inhibitors” (Bioorg Med Chem Lett, 2020).

The test system of data set [1] is Cryptosporidium hominis. Briefly: Inhibition of Cryptosporidium hominis thymidylate synthase assessed as H2F formation at 500 uM preincubated for 30 mins followed by addition of radiolabelled CH2H4F and dUMP by HPLC-coupled flow scintillation analysis relative to control. In a few lines:
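Bifunctional C. hominis TS-DHFR is preincubated with compound for 30 min, then dUMP and radiolabelled CH2H4F are added to start the reaction. TS turnover of CH2H4F to H2F is followed by HPLC with radioactivity flow detection, and results are expressed as % inhibition.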

Data set [2] has as its system Cryptosporidium hominis. Put plainly: Inhibition of Cryptosporidium hominis dihydrofolate reductase assessed as H4F formation at 500 uM preincubated for 30 mins followed by addition of radiolabelled H2F and dUMP by HPLC-coupled flow scintillation analysis relative to control. The method in brief: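 DHFR activity of bifunctional C. hominis TS-DHFR uses a radiometric assay. Conversion of radiolabelled H2F to H4F is followed by HPLC, and % inhibition is reported. The assay is run as a counter-screen for compound aggregation and nonspecific effects.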

Data set [3] in a line: Inhibition of Cryptosporidium hominis thymidylate synthase assessed as H2F formation preincubated for 30 mins followed by addition of radiolabelled CH2H4F and inactive dUMP by HPLC-coupled flow scintillation analysis.
Data set [4] deals with Thymidylate synthase (TS) (Homo sapiens, UniProt P04818). Put plainly: Inhibition of human TS at 500 uM relative to control. The conditions noted are these: human thymidylate synthase enzyme (single protein). The method in brief: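 Human TS enzyme is incubated with compound in the absence of dUMP, then TS activity is measured.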
Chain of Thymidylate synthase (TS) (P04818 whole entry): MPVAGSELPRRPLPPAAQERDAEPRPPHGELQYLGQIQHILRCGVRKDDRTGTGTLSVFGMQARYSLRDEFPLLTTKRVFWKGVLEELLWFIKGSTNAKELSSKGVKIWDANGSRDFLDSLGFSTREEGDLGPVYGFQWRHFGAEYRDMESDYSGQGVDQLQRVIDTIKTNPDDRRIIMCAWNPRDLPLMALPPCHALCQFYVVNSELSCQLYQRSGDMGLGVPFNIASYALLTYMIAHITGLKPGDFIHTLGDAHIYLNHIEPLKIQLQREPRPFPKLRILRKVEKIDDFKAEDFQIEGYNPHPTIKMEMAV
Data set [5] is described as follows: Inhibition of Cryptosporidium hominis thymidylate synthase assessed as H2F formation preincubated for 30 mins followed by addition of radiolabelled CH2H4F and active dUMP by HPLC-coupled flow scintillation analysis.
The nature of data set [6]: Selectivity index, ratio of inhibition of human TS to inhibition of Cryptosporidium hominis thymidylate synthase-dihydrofolate reductase.

Each structure is given as a SMILES string. The source made the active and inactive calls. No cut-off for these calls is given here.

As a reminder, the inhibition is the relative decrease from the control value, in per cent. As for `Cc1ccc(C)c(OCC(O)CNCc2ccc3c(c2)OCO3)c1C` (centres undefined), the inhibition in the data set on Cryptosporidium hominis [1] turned out to be 48%.

As to `Cc1ccc(OCC(O)CNCc2ccc3c(c2)OCO3)cc1C` (centres undefined), the inhibition with Cryptosporidium hominis [1] was 55%.

For the compound `COc1cc(C(=O)O)ccc1OCC(O)CNCc1ccc2c(c1)OCO2` (centres undefined), the inhibition in the data set with Cryptosporidium hominis [1] was under 5%.

As to `CC(=O)c1ccc(OCC(O)CNCc2ccc3c(c2)OCO3)cc1` (centres undefined), the inhibition with Cryptosporidium hominis [1] stood at 55%.

As to `OC(CNCc1ccc2c(c1)OCO2)COc1ccc(F)cc1` (centres undefined), the inhibition in the data set with Cryptosporidium hominis [1] was found to be 7%.

As to `OC(CNCc1ccc2c(c1)OCO2)CSc1ccccc1` (centres undefined), in the data set with Cryptosporidium hominis [1], the inhibition amounted to 34%.

For `OC(CNCc1ccc2c(c1)OCO2)CSc1cccs1` (centres undefined), in the data set on Cryptosporidium hominis [1], the inhibition is 43%.

With `COc1ccc(Cn2c(=O)c3[nH]cnc3n(-c3cccc([S+](C)[O-])c3)c2=O)cc1` (centres undefined), the inhibition with Cryptosporidium hominis [1] was under 5%.

As for `COc1cc(C(C)=O)ccc1OCC(O)CNCc1ccc2c(c1)OCO2` (centres undefined), in the data set on Cryptosporidium hominis [1], the inhibition is 20%.

`OC(CNCc1ccc2c(c1)OCO2)COc1ccc(-c2ccccc2)cc1` (centres undefined): the inhibition was 87% in the data set on Cryptosporidium hominis [1] and 26% with Cryptosporidium hominis [2].

What is called IC50 is the concentration that gives 50% inhibition. Regarding `Cc1cc(Cl)cc(Br)c1OCC(O)CNCc1ccc2c(c1)OCO2` (centres undefined), the values for the inhibition with Cryptosporidium hominis [1] and in the data set with Cryptosporidium hominis [2] were 83% and 19%, respectively. The IC50 stood at 172 µM in data set [3] and 304 µM in data set [5]. For the same compound, in data set [4], the inhibition at 500 µM stood at 50%. In addition, in data set [6], the Ratio came to 2.

For the compound `OC(CNCc1ccc2c(c1)OCO2)COc1ccc(-c2csnn2)cc1` (centres undefined), the inhibition with Cryptosporidium hominis [1] amounted to 76%; in the data set with Cryptosporidium hominis [2] it was 6%.

`CCOC(=O)CNC(=O)CSc1nc2ccccc2c(=O)[nH]1`: the inhibition entry in the data set with Cryptosporidium hominis [1] is “inactive”.

Take `CCCCNC1N=C(c2ccccc2)c2ccccc2N(C)C1=O` (centres undefined): in the data set on Cryptosporidium hominis [1], the inhibition is 15%.

Consider `OC(CNCc1ccc2c(c1)OCO2)COc1ccc(Cl)c(Cl)c1` (centres undefined), for which the inhibition with Cryptosporidium hominis [1] turned out to be 83%; in the data set with Cryptosporidium hominis [2], 60%.

Turning to `COc1ccccc1OCC(O)CNCc1ccc2c(c1)OCO2` (centres undefined), the inhibition in the data set with Cryptosporidium hominis [1] was under 5%.

On to `COc1cc(NC(=O)NCc2cccnc2)cc(C(F)(F)F)c1`, for which the inhibition in the data set on Cryptosporidium hominis [1] turned out to be 46%.

`Cc1ccccc1-n1c(=O)n(Cc2ccc(C(=O)O)cc2)c(=O)c2[nH]cnc21`: the inhibition with Cryptosporidium hominis [1] is under 5%.

As to `OC(CNCc1ccc2c(c1)OCO2)COc1ccc(Br)cc1` (centres undefined), the inhibition with Cryptosporidium hominis [1] was determined as 26%.

With `CC(C)(CC(=O)O)CC(=O)NCc1c(Cl)cccc1Oc1ccccc1`, the inhibition result in the data set with Cryptosporidium hominis [1] was “inactive”.

Regarding `O=C(O)CCC(=O)Nc1ccc(S(=O)(=O)Nc2ccc(C(F)(F)F)cc2)cc1`, the inhibition entry with Cryptosporidium hominis [1] is “inactive”.
